Values joined by “and” are separate entries in the source; they are usually repeats but may differ in a detail not shown here. Equal values may be shown once.
Tests used:
Rattus norvegicus [1] = assay: Hepatic triglyceride content in Normolipidemic rat liver for 5 mg/kg of dose of the compound; type: functional
How it was run: (§1)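 Normolipidemic rats dosed orally, with vehicle controls. Liver cholesterol and triglyceride are reported as mg/g of liver, and liver weight in g. For the reversibility set, dosing was 5 mg/kg for 5 days, with livers analysed after treatment and again 6 days after treatment withdrawal.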

Canis familiaris [2] = assay: Inhibition of plasma total cholesterol in the normolipidemic dogs after day 2 of oral administration of 1 mg/kg/day.; type: functional, Canis lupus familiaris
How it was run: (§2)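 Normolipidemic dogs dosed once daily for 4 days by oral gavage, compound suspended in cornstarch vehicle. Plasma sampled 24 h after dosing on days 0, 2, 3 and 4, assayed for triglycerides and total cholesterol (mg/dL). Mean percent inhibition versus day-0 level is given for treated dogs; n = 6 per group; significance by one-way ANOVA, p < 0.05.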

Canis familiaris [3] = assay: Inhibition of plasma total triglycerides in the normolipidemic dogs after day 4 of oral administration of 2.5 mg/kg/day; type: functional, Canis lupus familiaris
Rattus norvegicus [4] = assay: Hepatic cholesterol content in Normolipidemic rat liver for 0.5 mg/kg of dose of the compound; type: functional; how it was run: as §1
Canis familiaris [5] = assay: Inhibition of plasma total triglycerides in the normolipidemic dogs after day 3 of oral administration of 5 mg/kg/day.; type: functional, Canis lupus familiaris
Rattus norvegicus [6] = species on record: Rattus norvegicus; assay: Hepatic cholesterol content in Normolipidemic rat liver after washout.; type: functional; how it was run: as §1
Rattus norvegicus [7] = assay: Inhibition of total cholesterol in normolipidemic rats after 6 hr of 50 mg/kg oral dosing; type: functional; settings: 50 mg/kg
How it was run: (§3)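 Overnight-fasted normolipidemic rats received a single oral dose in cornstarch vehicle. Blood was drawn at 2, 6 and 24 h post-dose and assayed for triglycerides and total cholesterol, with free access to food after the 6 h sample. Value is mean percent inhibition versus a separate vehicle-treated group, unpaired t test p < 0.05, NS = no significant change, N = 6.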

Canis familiaris [8] = assay: Inhibition of plasma total cholesterol in the normolipidemic dogs after day 0 of oral administration of 2.5 mg/kg/day.; type: functional, Canis lupus familiaris; how it was run: as §2
Rattus norvegicus [9] = assay: Inhibition of plasma triglycerides in normolipidemic rats after 2 hr of 10 mg/kg oral dosing; type: functional; how it was run: as §3
[10] = target: T1, Microsomal triglyceride transfer protein large subunit (Homo sapiens, UniProt P55157); assay: In vitro inhibitory activity against MTP using MTP transfer assay
T1 sequence (P55157 whole entry): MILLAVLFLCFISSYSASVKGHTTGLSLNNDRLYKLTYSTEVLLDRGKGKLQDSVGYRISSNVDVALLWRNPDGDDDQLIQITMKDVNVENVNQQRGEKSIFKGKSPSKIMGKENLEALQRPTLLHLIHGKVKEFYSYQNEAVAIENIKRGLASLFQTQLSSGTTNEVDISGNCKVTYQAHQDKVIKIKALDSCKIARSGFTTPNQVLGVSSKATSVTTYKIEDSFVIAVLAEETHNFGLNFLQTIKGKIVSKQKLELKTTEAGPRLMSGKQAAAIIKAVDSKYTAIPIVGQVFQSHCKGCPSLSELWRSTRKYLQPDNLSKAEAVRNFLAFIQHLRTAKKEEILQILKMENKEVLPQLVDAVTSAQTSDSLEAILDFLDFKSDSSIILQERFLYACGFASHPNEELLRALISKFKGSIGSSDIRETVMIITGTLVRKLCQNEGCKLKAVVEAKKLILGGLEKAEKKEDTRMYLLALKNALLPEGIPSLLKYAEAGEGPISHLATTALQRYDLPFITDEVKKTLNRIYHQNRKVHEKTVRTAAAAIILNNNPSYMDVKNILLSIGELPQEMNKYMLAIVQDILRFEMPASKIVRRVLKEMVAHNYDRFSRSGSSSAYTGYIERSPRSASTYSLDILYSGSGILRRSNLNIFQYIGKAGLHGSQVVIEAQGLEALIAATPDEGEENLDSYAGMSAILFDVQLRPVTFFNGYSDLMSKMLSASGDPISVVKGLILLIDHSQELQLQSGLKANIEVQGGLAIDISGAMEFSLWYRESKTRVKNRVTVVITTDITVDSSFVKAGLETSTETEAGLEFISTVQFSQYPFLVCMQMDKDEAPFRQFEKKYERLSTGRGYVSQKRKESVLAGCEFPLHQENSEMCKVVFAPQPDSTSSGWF

Canis familiaris [11] = assay: Inhibition of plasma total cholesterol in the normolipidemic dogs after day 0 of oral administration of 5 mg/kg/day.; type: functional, Canis lupus familiaris; how it was run: as §2
Rattus norvegicus [12] = species on record: Rattus norvegicus; assay: Hepatic triglyceride content in Normolipidemic rat liver after washout.; type: functional; how it was run: as §1
Rattus norvegicus [13] = assay: Hepatic cholesterol content in Normolipidemic rat liver for 5 mg/kg of dose of the compound; type: functional; how it was run: as §1
Rattus norvegicus [14] = assay: Inhibition of plasma triglycerides in normolipidemic rats after 2 hr of 5 mg/kg oral dosing; type: functional; how it was run: as §3
Rattus norvegicus [15] = assay: Inhibition of plasma triglycerides in normolipidemic rats after 2 hr of 50 mg/kg oral dosing; type: functional; how it was run: as §3
Canis familiaris [16] = assay: Inhibition of plasma total triglycerides in the normolipidemic dogs after day 2 of oral administration of 1 mg/kg/day.; type: functional, Canis lupus familiaris; how it was run: as §2
Canis familiaris [17] = assay: Inhibition of plasma total cholesterol in the normolipidemic dogs after day 3 of oral administration of 2.5 mg/kg/day.; type: functional, Canis lupus familiaris; how it was run: as §2
Rattus norvegicus [18] = assay: Hepatic cholesterol content in Normolipidemic rat liver for 1 mg/kg of dose of the compound; type: functional; how it was run: as §1
Canis familiaris [19] = assay: Inhibition of plasma total triglycerides in the normolipidemic dogs after day 0 of oral administration of 2.5 mg/kg/day.; type: functional, Canis lupus familiaris; how it was run: as §2
Rattus norvegicus [20] = assay: Inhibition of total cholesterol in normolipidemic rats after 2 hr of 50 mg/kg oral dosing; type: functional; settings: 50 mg/kg; how it was run: as §3
Canis familiaris [21] = assay: Inhibition of plasma total triglycerides in the normolipidemic dogs after day 0 of oral administration of 5 mg/kg/day.; type: functional, Canis lupus familiaris; how it was run: as §2
Canis familiaris [22] = assay: Inhibition of plasma total cholesterol in the normolipidemic dogs after day 4 of oral administration of 1 mg/kg/day; type: functional, Canis lupus familiaris; how it was run: as §2
Rattus norvegicus [23] = assay: Inhibition of plasma triglycerides in normolipidemic rats after 24 hr of 50 mg/kg oral dosing; type: functional; how it was run: as §3
Rattus norvegicus [24] = assay: Total liver weight in Normolipidemic rat liver for 0.5 mg/kg of dose of the compound; type: functional; how it was run: as §1
Rattus norvegicus [25] = assay: Inhibition of plasma triglycerides in normolipidemic rats after 24 hr of 10 mg/kg oral dosing; no significant change; type: functional, organism-based; parameters: dose 10 mg/kg; how it was run: as §3
Canis familiaris [26] = assay: Inhibition of plasma total triglycerides in the normolipidemic dogs after day 3 of oral administration of 2.5 mg/kg/day.; type: functional, Canis lupus familiaris
Canis familiaris [27] = assay: Inhibition of plasma total cholesterol in the normolipidemic dogs after day 4 of oral administration of 5 mg/kg/day; type: functional, Canis lupus familiaris; how it was run: as §2
Rattus norvegicus [28] = species on record: Rattus norvegicus; assay: Hepatic triglyceride content in Normolipidemic rat liver after treatment.; type: functional; how it was run: as §1
Canis familiaris [29] = assay: Inhibition of plasma total triglycerides in the normolipidemic dogs after day 2 of oral administration of 5 mg/kg/day.; type: functional, Canis lupus familiaris; how it was run: as §2
Canis familiaris [30] = assay: Inhibition of plasma total cholesterol in the normolipidemic dogs after day 3 of oral administration of 1 mg/kg/day.; type: functional, Canis lupus familiaris; how it was run: as §2
Rattus norvegicus [31] = assay: Hepatic triglyceride content in Normolipidemic rat liver for 0.5 mg/kg of dose of the compound; type: functional; how it was run: as §1
Canis familiaris [32] = assay: Inhibition of plasma total cholesterol in the normolipidemic dogs after day 2 of oral administration of 2.5 mg/kg/day.; type: functional, Canis lupus familiaris; how it was run: as §2
Canis familiaris [33] = assay: Inhibition of plasma total triglycerides in the normolipidemic dogs after day 4 of oral administration of 5 mg/kg/day; type: functional, Canis lupus familiaris
Canis familiaris [34] = assay: Inhibition of plasma total cholesterol in the normolipidemic dogs after day 4 of oral administration of 2.5 mg/kg/day; type: functional, Canis lupus familiaris; how it was run: as §2
Rattus norvegicus [35] = assay: Inhibition of plasma triglycerides in normolipidemic rats after 6 hr of 50 mg/kg oral dosing; type: functional; how it was run: as §3
Canis familiaris [36] = assay: Inhibition of plasma total cholesterol in the normolipidemic dogs after day 0 of oral administration of 1 mg/kg/day.; type: functional, Canis lupus familiaris; how it was run: as §2
Canis familiaris [37] = assay: Inhibition of plasma total triglycerides in the normolipidemic dogs after day 3 of oral administration of 1 mg/kg/day.; type: functional, Canis lupus familiaris
Canis familiaris [38] = assay: Inhibition of plasma total cholesterol in the normolipidemic dogs after day 2 of oral administration of 5 mg/kg/day.; type: functional, Canis lupus familiaris; how it was run: as §2
Rattus norvegicus [39] = species on record: Rattus norvegicus; assay: Hepatic cholesterol content in Normolipidemic rat liver after treatment.; type: functional; how it was run: as §1
Canis familiaris [40] = assay: Inhibition of plasma total triglycerides in the normolipidemic dogs after day 2 of oral administration of 2.5 mg/kg/day.; type: functional, Canis lupus familiaris; how it was run: as §2
Rattus norvegicus [41] = assay: Total liver weight in Normolipidemic rat liver for 1 mg/kg of dose of the compound; type: functional; how it was run: as §1
Rattus norvegicus [42] = assay: Total liver weight in Normolipidemic rat liver for 5 mg/kg of dose of the compound; type: functional; how it was run: as §1
Canis familiaris [43] = assay: Inhibition of plasma total triglycerides in the normolipidemic dogs after day 0 of oral administration of 1 mg/kg/day.; type: functional, Canis lupus familiaris; how it was run: as §2
Rattus norvegicus [44] = assay: Inhibition of plasma triglycerides in normolipidemic rats after 6 h of 5 mg/kg oral dosing; type: functional; how it was run: as §3
Rattus norvegicus [45] = assay: Inhibition of plasma triglycerides in normolipidemic rats after 6 hr of 10 mg/kg oral dosing; type: functional; how it was run: as §3
Rattus norvegicus [46] = assay: Hepatic triglyceride content in Normolipidemic rat liver for 1 mg/kg of dose of the compound; type: functional; how it was run: as §1
Canis familiaris [47] = assay: Inhibition of plasma total triglycerides in the normolipidemic dogs after day 4 of oral administration of 1 mg/kg/day.; type: functional, Canis lupus familiaris
Canis familiaris [48] = assay: Inhibition of plasma total cholesterol in the normolipidemic dogs after day 3 of oral administration of 5 mg/kg/day.; type: functional, Canis lupus familiaris; how it was run: as §2

COC(=O)N[C@H]1Cc2ccc(NC(=O)c3cccc(C)c3-c3ccc(C(F)(F)F)cc3)cc2C1
Hepatic triglyceride (Rattus norvegicus [1]): 17.7 mg/g
Lipid level (Canis familiaris [2]): 103 mg/dL
Lipid level (Canis familiaris [3]): <23 mg/dL
Hepatic cholesterol (Rattus norvegicus [4]): 1.4 mg/g
Lipid level (Canis familiaris [5]): <16 mg/dL
Hepatic cholesterol (Rattus norvegicus [6]): 1.12 mg/g
Reduction (Rattus norvegicus [7]): 52% and 58% and 47%
Lipid level (Canis familiaris [8]): 113 mg/dL
Reduction (Rattus norvegicus [9]): 84%
IC50 [10]: 70 nM
Lipid level (Canis familiaris [11]): 124 mg/dL
Hepatic triglyceride (Rattus norvegicus [12]): 2.38 mg/g
Hepatic cholesterol (Rattus norvegicus [13]): 3.09 mg/g
Reduction (Rattus norvegicus [14]): 78%
Reduction (Rattus norvegicus [15]): 81%
Lipid level (Canis familiaris [16]): 42 mg/dL
Lipid level (Canis familiaris [17]): <76 mg/dL
Hepatic cholesterol (Rattus norvegicus [18]): 2.01 mg/g
Lipid level (Canis familiaris [19]): 59 mg/dL
Reduction (Rattus norvegicus [20]): 33% and 41% and 30%
Lipid level (Canis familiaris [21]): 48 mg/dL
Lipid level (Canis familiaris [22]): <89 mg/dL
Reduction (Rattus norvegicus [23]): 63%
Total liver weight (Rattus norvegicus [24]): 9.13 g
NS (Rattus norvegicus [25]): no significant change
Lipid level (Canis familiaris [26]): <25 mg/dL
Lipid level (Canis familiaris [27]): <54 mg/dL
Hepatic triglyceride (Rattus norvegicus [28]): <13.6 mg/g
Lipid level (Canis familiaris [29]): <22 mg/dL
Lipid level (Canis familiaris [30]): 101 mg/dL
Hepatic triglyceride (Rattus norvegicus [31]): 4.61 mg/g
Lipid level (Canis familiaris [32]): <90 mg/dL
Lipid level (Canis familiaris [33]): <12 mg/dL
Lipid level (Canis familiaris [34]): <57 mg/dL
Reduction (Rattus norvegicus [35]): 71%
Lipid level (Canis familiaris [36]): 110 mg/dL
Lipid level (Canis familiaris [37]): 48 mg/dL
Lipid level (Canis familiaris [38]): <87 mg/dL
Hepatic cholesterol (Rattus norvegicus [39]): <2.76 mg/g
Lipid level (Canis familiaris [40]): <32 mg/dL
Total liver weight (Rattus norvegicus [41]): 9.6 g
Total liver weight (Rattus norvegicus [42]): 9.79 g
Lipid level (Canis familiaris [43]): 46 mg/dL
Reduction (Rattus norvegicus [44]): 59%
Reduction (Rattus norvegicus [45]): 68%
Hepatic triglyceride (Rattus norvegicus [46]): 8.16 mg/g
Lipid level (Canis familiaris [47]): 45 mg/dL
Lipid level (Canis familiaris [48]): <68 mg/dL
